Assay results from ChEMBL document CHEMBL1147441, “A new series of potent oxindole inhibitors of CDK2” (Bioorg Med Chem Lett, 2004).

How the values were obtained:
[1] = tested on: SW480; experiment: In vitro inhibition of SW480 (human colon cancer) cell proliferation.; type: functional, cell-based
In short: (§1)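 MTT-based proliferation assay run on tumour cells. IC50 values were taken from a single experiment.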

[2] = tested on: MDA-MB-435; experiment: In vitro inhibition of MDA MB 435 (human breast cancer) cell proliferation.; type: functional, cell-based; in short: as §1
[3] = molecular target: Cyclin-dependent kinase 2/cyclin E (Homo sapiens, UniProt P24941); experiment: In vitro inhibition of recombinant Cyclin Dependent Kinase-2/Cyclin E.; type: protein-complex assay

Compound	IC50 [1] [nM]	IC50 [2] [nM]	IC50 [3] [nM]
CNCC#Cc1c(F)ccc2c1/C(=C/c1[nH]ccc1OC)C(=O)N2	150	490	4
COc1cc[nH]c1/C=C1\C(=O)Nc2ccc(F)c(C#C[C@@H](N)CO)c21	205	300	5
COc1cc[nH]c1/C=C1\C(=O)Nc2ccc(F)c(C#C[C@@H](NS(C)(=O)=O)[C@@H](C)O)c21	1180	2620	45
COc1cc[nH]c1/C=C1\C(=O)Nc2ccc(F)c(C#C[C@@H](O)[C@@H](N)[C@@H](C)O)c21	140	400	
CCN[C@H](C#Cc1c(F)ccc2c1/C(=C/c1[nH]ccc1OC)C(=O)N2)CO	566	1160	21
CN[C@H](C#Cc1c(F)ccc2c1/C(=C/c1[nH]ccc1OC)C(=O)N2)[C@@H](C)O	140	358	7
COc1cc[nH]c1/C=C1\C(=O)Nc2ccc(F)c(C#C[C@@H]3CCCN3)c21	40	31	2
COc1cc[nH]c1/C=C1\C(=O)Nc2ccc(F)c(C#C[C@@H]3C[C@@H](O)CN3)c21	44	63	4
COc1cc[nH]c1/C=C1\C(=O)Nc2ccc(F)c(C#C[C@H](N)CO)c21	270	320	3
COc1cc[nH]c1/C=C1\C(=O)Nc2ccc(F)c(I)c21		> 30000	1000
CCN[C@H](C#Cc1c(F)ccc2c1/C(=C/c1[nH]ccc1OC)C(=O)N2)[C@@H](C)O	549	1070	18
